Shown are actives, neighbours in structure and some others; about 3.1% of the full set was active somewhere.
OX1R antag-1 – blocks the human orexin 1 receptor; O43613; OX1R-expressing cells, FRET antagonist read-out; inhibition, % at 6.6 µM; hit rate 1.8% among 330,000; AID 485270; in the data active means inhibition mostly above about 38%, no sharp cut-off; inactive means mostly below about 40%;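 further: 0% = agonist challenge alone and 100% = reference antagonist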
Target sequence (O43613 whole entry, looked up): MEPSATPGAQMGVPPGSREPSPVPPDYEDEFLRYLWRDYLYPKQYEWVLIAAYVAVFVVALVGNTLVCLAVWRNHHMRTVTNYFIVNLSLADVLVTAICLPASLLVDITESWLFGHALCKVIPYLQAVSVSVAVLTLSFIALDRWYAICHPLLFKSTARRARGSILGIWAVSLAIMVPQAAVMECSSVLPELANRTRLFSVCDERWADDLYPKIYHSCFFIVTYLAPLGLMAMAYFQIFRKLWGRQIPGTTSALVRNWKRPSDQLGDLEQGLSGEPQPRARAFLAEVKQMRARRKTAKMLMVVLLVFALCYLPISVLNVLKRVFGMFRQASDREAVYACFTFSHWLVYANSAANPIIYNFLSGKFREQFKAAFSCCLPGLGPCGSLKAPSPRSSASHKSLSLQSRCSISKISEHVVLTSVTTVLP
OX1R antag-2 – antagonists of human orexin 1 receptor | O43613 | CHO/OX1R cells, Fluo-8 calcium fluorescence, orexin A | inhibition, % at 5 µM | hit rate 0.43% among 330,000;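 active means inhibition above its plate's threshold, mean inhibition of all tested compounds on the plate plus 3 SD, cut at about 37% in these data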;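 further: 0% = orexin A challenge wells and 100% = SB-334867-A antagonist wells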
GPR7 antagonist – blocks human GPR7 receptor signaling. AID 1861. hit rate 1.1% among 290,000. inhibition, % at 4.4 µM. GPR7-expressing cells, fluorescence antagonist assay. P48145; in the data active means inhibition above about 16%, passing the limit was not always enough;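 further: cells stimulated with the agonist NPW; 0% = agonist with vehicle and 100% = vehicle without agonist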
GalR3 antagonist – antagonists of human GalR3. O60755. HEK293 GalR3-CNG cAMP membrane potential fluorescence; galR3 body fused to GalR1 C-terminus. inhibition, % at 3 µM. hit rate 0.44% among 360,000. AID 651719;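 active means inhibition above the screen-wide average plus 3 SD, cut at about 13% in these data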;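 further: forskolin and galanin both at EC90 stimulate the cells; cAMP rise reported by CNG channel membrane potential dye signal; 0% = forskolin plus galanin with DMSO and 100% = forskolin alone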
CHO parental Ca – signal in parental CHO cells, OX1R antagonist counter-screen. parental CHO-K1, ATP-induced calcium, Fluo-8 fluorescence. inhibition, % at 5.6 µM. hit rate 0.63% among 330,000. AID 463079;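 active means inhibition above that plate's mean sample inhibition plus 3 SD, cut at about 26% in these data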;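 further: 0% = ATP-challenged DMSO wells and 100% = DMSO wells without ATP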
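Material: Parental CHO cells | Reagent: ATP | Compound dosing: Single nominal dose of 5.6 µM per compound | Detection: Intracellular calcium via Fluo-8 no-wash fluorescent dye | Read-out: % inhibition of ATP-induced calcium mobilization | Benchmarks: Low control ATP plus DMSO, high control DMSO only | Replicates: Singlicate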
Numbers without * were called inactive.

Screening COc1ccc(C(=O)Nc2cccc3c2CCCC3)cc1 returned OX1R antag-1 17, OX1R antag-2 -21, GPR7 antagonist 4, GalR3 antagonist -2 and CHO parental Ca 6.
`N=c1oc2cc(O)ccc2cc1C(=O)Nc1ccc(F)cc1` gave OX1R antag-1 3, OX1R antag-2 -13, GPR7 antagonist 3, GalR3 antagonist -9 and CHO parental Ca -3.
For O=C(NCCN1CCOCC1)c1ccncc1 the results were OX1R antag-1 4, OX1R antag-2 1, GPR7 antagonist -9, GalR3 antagonist -1 and CHO parental Ca 2.
For O=S1(=O)c2ccc(Br)cc2OC2CCCC[C@@H]2N1Cc1ccccc1 (stereo partly drawn) the results were GalR3 antagonist -6.
For Cc1oc2c(c1C(=O)c1ccccc1)C(=O)C(=O)c1ccccc1-2 the results were OX1R antag-1 active, OX1R antag-2 5, GPR7 antagonist 19, GalR3 antagonist -5 and CHO parental Ca -16.
Screening O=C(Nc1ccccc1)Nc1ccc(F)c([N+](=O)[O-])c1 returned OX1R antag-1 42, OX1R antag-2 -3, GPR7 antagonist 33*, GalR3 antagonist -1 and CHO parental Ca 19.
Cc1nc(C)c(-c2csc(Nc3ccccn3)n2)s1 was read as OX1R antag-1 4, OX1R antag-2 -28, GPR7 antagonist -8, GalR3 antagonist -7 and CHO parental Ca -10.
`CCN(CC)S(=O)(=O)c1ccc(C(=O)NCCCn2ccnc2)cc1` gave OX1R antag-1 15, OX1R antag-2 -29, GPR7 antagonist -9, GalR3 antagonist -6 and CHO parental Ca -4.
`CCCCc1ccc(S(=O)(=O)NC(=O)C2(C)CCN2C(=O)c2cccc(F)c2)cc1` (stereo not drawn) gave GalR3 antagonist -8.
Screening O=[N+]([O-])c1ccccc1Nc1nc(-c2cccnc2)cs1 returned OX1R antag-1 60*, OX1R antag-2 0, GPR7 antagonist -14, GalR3 antagonist -2 and CHO parental Ca -17.
CCCc1cc2c(O)ccc(O)c2c(=O)o1 was read as GalR3 antagonist -2.
`COc1ccc(C2C=CC(=O)CC2)c(OC)c1` (stereo not drawn) gave GalR3 antagonist -6.
CC(C)OC(=O)NCCOC(=O)Nc1cccc(Cl)c1 was read as OX1R antag-1 59, OX1R antag-2 48*, GPR7 antagonist -5, GalR3 antagonist -3 and CHO parental Ca 37*.
`CN(C)c1ccc(N=Nc2ccccc2C(=O)OCC(=O)N2CCCCCC2)cc1` gave OX1R antag-1 6, OX1R antag-2 -14, GPR7 antagonist -3, GalR3 antagonist -2 and CHO parental Ca 29*.
`Cc1cc(C)n2nc(C(=O)N/N=C/c3ccccc3C)nc2n1` gave OX1R antag-1 16, OX1R antag-2 2, GPR7 antagonist -4, GalR3 antagonist -4 and CHO parental Ca 0.
COC(=O)[C@]12C[C@H](CC(=O)N3CCSCC3)C(=O)N(Cc3ccccc3)C1=C[C@H](C1CCCC1)O[C@@H]2C was read as GalR3 antagonist 5.
`CCC(C)(C(=O)NC1CCCC1)N(C(=O)CNC(C)=O)c1ccccc1` (stereo not drawn) gave OX1R antag-1 16, OX1R antag-2 -25, GPR7 antagonist 19*, GalR3 antagonist -3 and CHO parental Ca -28.
`Cn1c(N)c(N=Nc2ccc(S(N)(=O)=O)cc2)c(=O)n(C)c1=O` gave OX1R antag-1 60*, OX1R antag-2 -4, GPR7 antagonist -8, GalR3 antagonist -8 and CHO parental Ca 14.
`C/C=C(/C)C(=O)OC1CC(C)(C)C[C@H]2C3=CC[C@@H]4[C@@]5(C)CCC(O[C@@H]6O[C@@H](C(=O)O)[C@@H](O)C(O[C@@H]7OC[C@H](O)[C@@H](O)[C@@H]7O[C@@H]7OC(CO)C(O)[C@@H](O)[C@@H]7O)C6O[C@@H]6OC(CO)C(O)C(O)C6O)[C@@](C)(CO)[C@@H]5CC[C@]4(C)[C@]3(C)CC(O)[C@@]12CO` (stereo partly drawn) gave OX1R antag-1 24, OX1R antag-2 104* and CHO parental Ca 101*.
Cc1ccc(S(=O)(=O)N2CCCCC2)cc1NC(=O)C1COc2ccccc2O1 (stereo not drawn) was read as GalR3 antagonist -7.
CN1CCN(c2ccc(NC(=O)COc3ccccc3[N+](=O)[O-])cc2)CC1 was read as OX1R antag-1 58, OX1R antag-2 -21, GPR7 antagonist -18, GalR3 antagonist 0 and CHO parental Ca -22.
`C=CCN(CC=C)S(=O)(=O)c1ccc(NC(=S)NC(=O)/C=C/c2ccc(C)cc2)cc1` gave OX1R antag-1 16, OX1R antag-2 -7, GPR7 antagonist 6, GalR3 antagonist -3 and CHO parental Ca 36*.
For COc1ccc(C=NN(C)C(=O)Nc2cccc(Cl)c2)cc1OC the results were GalR3 antagonist -6.
`Cc1ccc(S(=O)(=O)n2nc(C)c(Br)c2C)c(C)c1C` gave OX1R antag-1 47, OX1R antag-2 52*, GPR7 antagonist -12, GalR3 antagonist -1 and CHO parental Ca 38.
For COc1ccc(-c2cc(C(=O)N(C)Cc3cccc(OC)c3OC)c3ccccc3n2)cc1OC the results were OX1R antag-1 36, OX1R antag-2 -36, GPR7 antagonist -9, GalR3 antagonist -4 and CHO parental Ca -32.
Screening COc1ccc(Cl)cc1NC(=O)CN(C)C1CCCCC1 returned OX1R antag-1 19, OX1R antag-2 -27, GPR7 antagonist -3, GalR3 antagonist -1 and CHO parental Ca -27.
N#Cc1nc(COc2ccc(Br)cc2)oc1N1CCN(Cc2ccccc2)CC1 was read as GPR7 antagonist 29* and GalR3 antagonist -3.
For CCOCCCNC(=O)CCC(=O)NNc1nc2ccccc2c2nc(-c3ccccc3)nn12 the results were OX1R antag-1 53*, OX1R antag-2 26, GPR7 antagonist -4, GalR3 antagonist 4 and CHO parental Ca -16.
`CCOC(=O)CSc1nc(N2CCOCC2)c2c(c1C#N)CC(C)(C)OC2` gave OX1R antag-1 2, OX1R antag-2 -28, GPR7 antagonist -11, GalR3 antagonist -10 and CHO parental Ca -19.
For CCCC[n+]1ccn(C2=C([O-])c3ccccc3C(=O)/C2=N\S(=O)(=O)c2ccc(Cl)cc2)c1 the results were OX1R antag-1 47*, OX1R antag-2 -32, GPR7 antagonist -3, GalR3 antagonist -1 and CHO parental Ca -28.
COc1cccc(Nc2nc3ccccc3nc2NS(=O)(=O)c2cccs2)c1 was read as OX1R antag-1 43*, OX1R antag-2 -4, GPR7 antagonist -7, GalR3 antagonist -6 and CHO parental Ca 8.
For O=C1[C@H](Cc2ccccc2)NCCCC[C@H](c2ccc(Cl)cc2)N1Cc1ccc(Cl)cc1 the results were GalR3 antagonist -6.
Cc1nc(NC(=O)c2cc3c(s2)CCCCC3)sc1C(=O)N(C)C was read as OX1R antag-1 32, OX1R antag-2 2, GPR7 antagonist 1, GalR3 antagonist -4 and CHO parental Ca -29.
For COc1ccc(C(C)(C)C)cc1N1C(=O)[C@@H]2CSCCS(=O)(=O)N2C1=O the results were GalR3 antagonist -3.
Screening COc1ccccc1NC(=O)C1CCCCN1S(=O)(=O)c1ccc(F)cc1 (stereo not drawn) returned OX1R antag-1 57*, OX1R antag-2 4, GPR7 antagonist 2, GalR3 antagonist -2 and CHO parental Ca -15.
For COC(=O)CCC(=O)OC1(C)C(=O)C=C2C=C(C3CC3)N(Cc3ccccc3)C=C2C1=O (stereo not drawn) the results were OX1R antag-1 76*, OX1R antag-2 -22, GalR3 antagonist -2 and CHO parental Ca -3.
For Nc1ccccc1C#Cc1ccc([N+](=O)[O-])cc1 the results were OX1R antag-1 5, OX1R antag-2 -3, GalR3 antagonist -4 and CHO parental Ca -2.

High-throughput results (PubChem)
